Shown are actives, neighbours in structure and some others; about 1.8% of the full set was active somewhere.
NPY1 pot ag – human NPY-Y1 potentiation or agonism, primary screen; AID 1304; actives 0.37% (n = 220,000); P25929; activation, % at 3.6 µM; NPY-Y1 expressing cells, potentiator/agonist activation; in the data active = activation above about 33%, passing the limit was not always enough;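 also: cells stimulated with NPY at EC10 then isoproterenol at EC100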
NPY-Y2 antag – antagonists of human neuropeptide Y receptor Y2; inhibition, % at 2.7 µM; NPY-Y2 expressing cells, antagonist mode; AID 793; P49146; actives 0.99% (n = 140,000); in the data active = inhibition above about 17%
Target sequence (P49146 whole entry, looked up): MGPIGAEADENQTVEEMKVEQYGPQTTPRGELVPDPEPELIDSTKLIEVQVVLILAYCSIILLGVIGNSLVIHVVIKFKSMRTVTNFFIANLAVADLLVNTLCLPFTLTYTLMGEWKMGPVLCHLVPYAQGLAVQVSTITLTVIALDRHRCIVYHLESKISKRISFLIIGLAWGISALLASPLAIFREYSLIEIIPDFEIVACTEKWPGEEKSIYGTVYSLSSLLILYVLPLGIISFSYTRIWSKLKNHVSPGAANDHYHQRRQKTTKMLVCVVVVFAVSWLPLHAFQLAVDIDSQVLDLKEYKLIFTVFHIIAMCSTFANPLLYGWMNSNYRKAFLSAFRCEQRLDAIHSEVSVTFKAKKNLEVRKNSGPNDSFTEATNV
NPY Y1 blocker – blocks the human neuropeptide Y Y1 receptor; P25929; HEK293-CNG Y1 cells, membrane potential fluorescence; NPY at EC95, then isoproterenol; inhibition, % at 3.6 µM; actives 1% (n = 200,000); AID 1040;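 active = inhibition above the campaign mean inhibition of all tested compounds plus 3 SD, cut at about 20% in these data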
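Material: HEK293 cells co-expressing NPY Y1 receptor and cyclic-nucleotide gated channel. Timing: compound incubation 1 h at room temperature, readout 45 min post-stimulation. Signal: fluorescence, membrane potential probe.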
NPY-Y2 PAM-ag – potentiators or agonists of human neuropeptide Y receptor Y2; cells expressing NPY-Y2, potentiator/agonist read-out; activation, % at 3.6 µM; actives 0.45% (n = 220,000); AID 1359; in the data active = activation above about 27%;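 also: cells stimulated with NPY near EC25 plus isoproterenol at EC100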
NPY-Y2 confirm – confirmation of human NPY-Y2 receptor potentiators or agonists. shares compounds with NPY-Y2 PAM-ag. cell-based NPY-Y2 potentiator/agonist assay. activation, % at 3.6 µM. AID 1539. actives 20% (n = 450); in the data active = activation above about 33%
NPY-Y1 potentiator – NPY-Y1 potentiation or agonism as NPY-Y2 counter-screen | activation, % at 3.6 µM | AID 1651 | actives 20% (n = 450) | shares compounds with NPY-Y2 PAM-ag | Y1 HEK293-CNG cells, membrane potential fluorescence; in the data active = activation above about 45%;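 also: cells stimulated with submaximal NPY then isoproterenol with phosphodiesterase inhibitor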
NPY-Y1 ag 2 – activates human NPY-Y1, counter-screen for NPY-Y2 potentiators; HEK293 Y1-CNGC, membrane potential fluorescence, agonism; actives 37% (n = 450); shares compounds with NPY-Y2 PAM-ag; activation, % at 3.6 µM;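 active = activation above the mean of DMSO-only control wells plus 3 SD, cut at about 18% in these data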;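 also: cells stimulated with 1 µM isoproterenol plus the PDE inhibitor Ro 20-1724; Y1 agonists lower the membrane potential dye signal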
CNGC inh – blocks CNG channel activity, counter-screen for NPY-Y2 potentiators; AID 1703; actives 32% (n = 450); inhibition, % at 3.6 µM; shares compounds with NPY-Y2 PAM-ag; HEK293-CNG parental, isoproterenol cAMP, membrane potential fluorescence;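 active = inhibition above the control-well mean plus 3 SD of those wells, cut at about 22% in these data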
Y2 agonist ctr – counter-screen for NPY-Y2 potentiators: agonists of human NPY-Y2; HEK293 Y2/CNGC cells, membrane potential fluorescence, agonist mode; shares compounds with NPY-Y2 PAM-ag; activation, % at 3.6 µM; actives 56% (n = 450); AID 1710;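 active = activation above the mean of solvent-only control wells plus 3 SD, cut at about 10% in these data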;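 also: cells stimulated by isoproterenol with no NPY added so direct agonism is tested; agonism lowers probe fluorescence through less cAMP and CNG channel opening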
Of the large screens only hits and unclear results are named; the others gave an inactive call (follow-up assays come after a bar, where shown).

CCOC(=O)C1=C(CC)Nc2ccccc2N/C1=N\S(=O)(=O)c1ccc2ccccc2c1	none (no result: NPY-Y2 antag)
Fc1nc(F)c(F)c(NCCCNc2c(F)c(F)nc(F)c2F)c1F	NPY-Y2 PAM-ag 28 (no result: NPY-Y2 antag) | NPY-Y2 confirm inactive | NPY-Y1 potentiator inactive | NPY-Y1 ag 2 25 | CNGC inh 23 | Y2 agonist ctr 32
S=C(NCCCn1ccnc1)Nc1cccc(Cl)c1	none (no result: NPY-Y2 antag)
CCOc1nc(N=C(N)N)nc2c(C)cccc12	NPY-Y2 PAM-ag 38 | NPY-Y2 confirm inactive | NPY-Y1 potentiator inactive | NPY-Y1 ag 2 inactive | CNGC inh inactive | Y2 agonist ctr inactive
CCCOC(=O)NC(CC)COC(=O)Nc1cccc(C)c1C (stereo not given)	NPY-Y2 PAM-ag 33 | NPY-Y2 confirm inactive | NPY-Y1 potentiator inactive | NPY-Y1 ag 2 inactive | CNGC inh inactive | Y2 agonist ctr inactive
COc1ccc(-c2noc(COc3ccc4c(c3)OCO4)n2)cc1	none
Cc1ccc(S(=O)(=O)Oc2ccc(/C=N/NC(=O)c3nn(C)cc3[N+](=O)[O-])cc2)cc1	none
Cc1ccc([N+](=O)[O-])cc1N(CC(=O)Nc1ccc(S(=O)(=O)Nc2cccc(C(F)(F)F)c2)cc1)S(C)(=O)=O	NPY-Y2 PAM-ag 45 | NPY-Y2 confirm 43 | NPY-Y1 potentiator 64 | NPY-Y1 ag 2 58 | CNGC inh 51 | Y2 agonist ctr 53
O=C(Nc1ccccc1N1CCOCC1)c1cccc(F)c1	none (no result: NPY-Y2 antag)
Cc1ccc(S(=O)(=O)Nc2ccc(NC(=O)c3c(F)c(F)c(F)c(F)c3F)cc2)cc1	NPY-Y2 PAM-ag 35 (no result: NPY-Y2 antag) | NPY-Y2 confirm inactive | NPY-Y1 potentiator inactive | NPY-Y1 ag 2 26 | CNGC inh 28 | Y2 agonist ctr 24
NC(N)=N/N=C/c1cccc(Cl)c1Cl	none (no result: NPY-Y2 antag)
CCNC(=O)NC(=O)C(C)OC(=O)C1CCN(S(=O)(=O)c2ccccc2C(=O)OC)CC1 (stereo not given)	none (no result: NPY-Y2 antag)
COc1ccccc1N1CCN(C(=O)c2ccc(Cn3c(=O)[nH]c4ccsc4c3=O)cc2)CC1	none (no result: NPY-Y2 antag, NPY Y1 blocker)
S=C(Nc1ccc(Nc2ccccc2)cc1)Nc1ccccn1	NPY-Y2 PAM-ag 33 (no result: NPY-Y2 antag) | NPY-Y2 confirm inactive | NPY-Y1 potentiator inactive | NPY-Y1 ag 2 inactive | CNGC inh inactive | Y2 agonist ctr 14
O=C(CN1CCC(C(=O)c2cccc(Cl)c2)CC1)Nc1cccc(C(=O)O)c1	none (no result: NPY-Y2 antag)
CC(C)CC(=O)Nc1ccc(C(=O)CN2CCC(C)CC2)cc1	none (no result: NPY-Y2 antag)
O=C(COC(=O)CCc1nc2ccccc2c(=O)[nH]1)NCc1ccc(F)cc1	NPY-Y2 PAM-ag 102 (no result: NPY-Y2 antag, NPY Y1 blocker) | NPY-Y2 confirm inactive | NPY-Y1 potentiator inactive | NPY-Y1 ag 2 inactive | CNGC inh inactive | Y2 agonist ctr inactive
Cc1cc(NC(=O)NC2CC(=O)N(c3ccc4c(c3)OCCO4)C2)no1 (stereo not given)	none (no result: NPY-Y2 antag)
c1ccc(CNc2nc(N3CCN(Cc4ccccc4)CC3)nc3ccccc23)cc1	none (no result: NPY-Y2 antag, NPY Y1 blocker)
Cc1cccc(Cl)c1NC(=O)N1CCCN(c2nc3ccc(Cl)cc3s2)CC1	NPY-Y2 PAM-ag 45 (no result: NPY-Y2 antag, NPY Y1 blocker) | NPY-Y2 confirm inactive | NPY-Y1 potentiator inactive | NPY-Y1 ag 2 inactive | CNGC inh inactive | Y2 agonist ctr inactive
COc1ccc(Cn2cnc3c(NS(C)(=O)=O)c(C)c(C)cc32)cc1	NPY-Y2 PAM-ag 35 | NPY-Y2 confirm inactive | NPY-Y1 potentiator inactive | NPY-Y1 ag 2 inactive | CNGC inh inactive | Y2 agonist ctr 21
N#C/C(=N\Nc1ccc(Cl)cc1)C(=O)c1ccccc1	NPY-Y2 PAM-ag 47 | NPY-Y2 confirm inactive | NPY-Y1 potentiator inactive | NPY-Y1 ag 2 inactive | CNGC inh inactive | Y2 agonist ctr 20
Cc1ccc(C(=O)CSc2cc(C)nc(SCC(=O)c3ccccc3)n2)cc1	none
O/N=C/c1ccnc(SCc2ccc(Cl)cc2)n1	none (no result: NPY-Y2 antag, NPY Y1 blocker)
COc1ccc(-c2cc(C(=O)NCc3cn(C)nc3C)c3ccccc3n2)cc1OC	none
O=C1NC(=O)C(CC(=O)N(Cc2cccs2)C2(C(=O)NC3CCCC3)CCCCC2)N1 (stereo not given)	none
NC(=O)c1ccc(N2CCN(S(=O)(=O)c3ccccc3)CC2)c([N+](=O)[O-])c1	NPY-Y2 PAM-ag 31 (no result: NPY-Y2 antag) | NPY-Y2 confirm inactive | NPY-Y1 potentiator inactive | NPY-Y1 ag 2 inactive | CNGC inh inactive | Y2 agonist ctr inactive

Screening results: PubChem, The Scripps Research Institute Molecular Screening Center
